In ChEMBL document CHEMBL4732088, “Identification and optimization of piperlongumine analogues as potential antioxidant and anti-inflammatory agents via activation of Nrf2” (Eur J Med Chem, 2021):
The source made the active and inactive calls. No cut-off for these calls is given here.

How the values were obtained:
[1] = tested on: PC-12; assay: Protection against H2O2-induced apoptosis in rat PC12 cells assessed as late apoptotic cells at 10 uM incubated for 24 hrs by annexin V FITC/propidium iodide staining based flow cytometry (reference value: 16.2 %); assay type: functional
[2] = tested on: BV-2; assay: Antiinflammatory activity in mouse BV2 cells transfected with Nrf2 siRNA assessed as inhibition of LPS-induced IL-6 production at 20 uM pretreated with compound followed by LPS stimulation for 18 hrs
[3] = tested on: PC-12; assay: Protection against 6-OHDA-induced apoptosis in rat PC12 cells assessed as early apoptotic cells at 20 uM incubated for 24 hrs by annexin V FITC/propidium iodide staining based flow cytometry (reference value: 19.2 %); assay type: functional
[4] = tested on: PC-12; assay: Protection against 6-OHDA-induced mitochondrial dysfunction in rat PC12 cells assessed as change in mitochondrial membrane potential at 5 uM pretreated with compound followed by 6-OHDA addition by JC-1 staining based flow cytometry (reference value: 73.2 %); assay type: functional
Procedure, shortened: (§1)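 Mitochondrial membrane potential in PC12 cells pretreated with compound (5, 10, 20 μM), then exposed to H₂O₂ (200 μM) or 6-OHDA (150 μM). JC-1 staining, red-to-green fluorescence shift read by flow cytometry. Mean ± SD, n = 3.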

[5] = tested on: PC-12; assay: Protection against H2O2-induced apoptosis in rat PC12 cells assessed as early apoptotic cells at 20 uM incubated for 24 hrs by annexin V FITC/propidium iodide staining based flow cytometry (reference value: 3.9 %); assay type: functional
[6] = tested on: PC-12; assay: (§2) Prevention of 6-OHDA-induced calcium overload in rat PC12 cells assessed as reduction in intracellular free calcium by measuring mean fluorescence intensity at 10 uM pretreated with compound followed by 6-OHDA addition measured after 24 hrs by Fluo-3AM based fluorescence assay (reference value: 6708.18%); assay type: functional
[7] = tested on: PC-12; assay: Protection against 6-OHDA-induced apoptosis in rat PC12 cells assessed as necrotic cells at 20 uM incubated for 24 hrs by annexin V FITC/propidium iodide staining based flow cytometry (reference value: 1.1 %); assay type: functional
[8] = tested on: PC-12; assay: Cytoprotective activity against H2O2-induced neurotoxicity in rat PC12 cells assessed as reduction in LDH release at 5 to 20 uM preincubated for 24 hrs followed by H2O2 treatment by LDH assay; assay type: functional, cell-based; conditions: dose 5-20 µM
Procedure, shortened: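 PC12 cells pretreated with compound (5, 10, 20 μM) for 24 h, then H₂O₂ or 6-OHDA; membrane damage read as LDH leakage; mean ± SD of three independent experiments.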

[9] = tested on: PC-12; assay: Protection against H2O2-induced oxidative damage in rat PC12 cells assessed as intracellular ROS level by measuring mean fluorescence intensity at 20 uM pretreated with compound followed by H2O2 stimulation by DCFH-DA staining based flow cytometry (reference value: 233032.55); assay type: functional
[10] = tested on: PC-12; assay: Protection against H2O2-induced apoptosis in rat PC12 cells assessed as late apoptotic cells at 5 uM incubated for 24 hrs by annexin V FITC/propidium iodide staining based flow cytometry (reference value: 16.2 %); assay type: functional
[11] = tested on: PC-12; assay: Protection against 6-OHDA-induced oxidative damage in rat PC12 cells assessed as intracellular ROS level by measuring mean fluorescence intensity at 10 uM pretreated with compound followed by 6-OHDA stimulation by DCFH-DA staining based flow cytometry (reference value: 26327.34); assay type: functional
[12] = Antioxidant activity assessed as ABTS radical scavenging activity; assay type: functional
[13] = tested on: PC-12; assay: Neuroprotective activity against 6-OHDA-induced cell damage in rat PC12 cells assessed as cell viability at 20 uM after 24 hrs by MTT assay (reference value: 45.23 +/- 4.37 %); assay type: functional; conditions: read-out: Activity
[14] = tested on: PC-12; assay: Protection against 6-OHDA-induced apoptosis in rat PC12 cells assessed as early apoptotic cells at 5 uM incubated for 24 hrs by annexin V FITC/propidium iodide staining based flow cytometry (reference value: 19.2 %); assay type: functional
[15] = Effective permeability of compound by PAMPA-BBB assay; assay type: ADME; conditions: read-out: Peff
[16] = tested on: PC-12; assay: Protection against 6-OHDA-induced oxidative damage in rat PC12 cells assessed as intracellular ROS level by measuring mean fluorescence intensity at 20 uM pretreated with compound followed by 6-OHDA stimulation by DCFH-DA staining based flow cytometry (reference value: 26327.34); assay type: functional
[17] = tested on: PC-12; assay: Protection against 6-OHDA-induced apoptosis in rat PC12 cells assessed as necrotic cells at 5 uM incubated for 24 hrs by annexin V FITC/propidium iodide staining based flow cytometry (reference value: 1.1 %); assay type: functional
[18] = tested on: PC-12; assay: Protection against 6-OHDA-induced mitochondrial dysfunction in rat PC12 cells assessed as change in mitochondrial membrane potential loss at 10 uM pretreated with compound followed by 6-OHDA addition by JC-1 staining based flow cytometry (reference value: 26.8 %); assay type: functional; procedure, shortened: as §1
[19] = tested on: PC-12; assay: Protection against H2O2-induced apoptosis in rat PC12 cells assessed as late apoptotic cells at 20 uM incubated for 24 hrs by annexin V FITC/propidium iodide staining based flow cytometry (reference value: 16.2 %); assay type: functional
[20] = tested on: PC-12; assay: Protection against 6-OHDA-induced apoptosis in rat PC12 cells assessed as viable cells at 10 uM incubated for 24 hrs by annexin V FITC/propidium iodide staining based flow cytometry (reference value: 72.0 %); assay type: functional; conditions: read-out: Activity
[21] = tested on: PC-12; assay: Protection against H2O2-induced mitochondrial dysfunction in rat PC12 cells assessed as change in mitochondrial membrane potential at 10 uM pretreated with compound followed by H2O2 addition by JC-1 staining based flow cytometry (reference value: 78.7 %); assay type: functional; procedure, shortened: as §1
[22] = tested on: PC-12; assay: Neuroprotective activity against 6-OHDA-induced cell death in rat PC12 cells assessed as cell viability at 20 uM preincubated for 30 mins in presence of ZNPP […] and measured after 24 hrs by MTT assay; assay type: functional, cell-based; conditions: time 24.5 hrs
[23] = tested on: PC-12; assay: as §2, with “20” for “10”; assay type: functional
[24] = tested on: PC-12; assay: Prevention of H2O2-induced calcium overload in rat PC12 cells assessed as reduction in intracellular free calcium by measuring mean fluorescence intensity at 20 uM pretreated with compound followed by H2O2 addition by Fluo-3AM based fluorescence assay (reference value: 17791.36%); assay type: functional; conditions: time 24 hrs
[25] = tested on: PC-12; assay: Protection against H2O2-induced mitochondrial dysfunction in rat PC12 cells assessed as change in mitochondrial membrane potential loss at 5 uM pretreated with compound followed by H2O2 addition by JC-1 staining based flow cytometry (reference value: 21.3 %); assay type: functional; procedure, shortened: as §1
[26] = tested on: PC-12; assay: Protection against H2O2-induced apoptosis in rat PC12 cells assessed as necrotic cells at 20 uM incubated for 24 hrs by annexin V FITC/propidium iodide staining based flow cytometry (reference value: 0.6 %); assay type: functional
[27] = tested on: PC-12; assay: Protection against H2O2-induced apoptosis in rat PC12 cells assessed as necrotic cells at 10 uM incubated for 24 hrs by annexin V FITC/propidium iodide staining based flow cytometry (reference value: 0.6 %); assay type: functional

Q: What does the source list for `CCN(C)C(=O)N1CCN(C(=O)/C=C/c2ccc(F)cc2)C1=O`?
A: Activity [1]: 5.3%; Activity [2]: inactive; Activity [3]: 5.2%; Activity [4]: 79.4%; Activity [5]: 2.3%; Flu intensity [6]: 4204.33; Activity [7]: 0.8%; Activity [8]: Active; Flu intensity [9]: 130822.7; Activity [10]: 9.9%; Flu intensity [11]: 12110.88; Activity [12]: inactive; viability at 20 µM [13]: 75.4%; Activity [14]: 11.1%; Papp [15]: 6.78 ×10⁻⁶ cm/s; Flu intensity [16]: 9730; Activity [17]: 1%; Activity [18]: 16.3%; Activity [19]: 3.7%; viability at 10 µM [20]: 85.4%; Activity [21]: 90.2%; Activity [22]: inactive; Flu intensity [23]: 4161.82; Flu intensity [24]: 6730.32; Activity [25]: 13.2%; Activity [26]: 0.3%; Activity [27]: 0.2%
